# UHRF1 binding: human UHRF1 methylated DNA binding inhibitors; Q96T88; UHRF1 binding to methylated oligo, TR-FRET; actives 0.75% (n = 370,000); inhibition, % at 4.4 µM; in the data active means inhibition above about 21%;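 further: UHRF1 SRA domain binding a hemimethylated CpG hairpin DNA probe; 0% = median of test compound wells and 100% = reference inhibitor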
# CASP6 VEID inh: caspase-6 (human) enzyme inhibition | purified caspase-6, Z-VEID-R110 cleavage fluorescence | P55212 | AID 686996 | inhibition, % at 12.5 µM | actives 0.53% (n = 350,000);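 active means mean inhibition across replicates at least about 35%, with every replicate also reaching that limit, limit read from the data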;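 further: 0% = median of neutral control wells and 100% = no fluorescence left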
# Target sequence (P55212 24-179 limits assumed): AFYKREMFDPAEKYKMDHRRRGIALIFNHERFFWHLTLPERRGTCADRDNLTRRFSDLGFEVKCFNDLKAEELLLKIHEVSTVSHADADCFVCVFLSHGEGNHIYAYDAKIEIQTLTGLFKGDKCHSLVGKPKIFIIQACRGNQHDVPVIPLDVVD
# Target sequence (P55212 194-293 limits assumed): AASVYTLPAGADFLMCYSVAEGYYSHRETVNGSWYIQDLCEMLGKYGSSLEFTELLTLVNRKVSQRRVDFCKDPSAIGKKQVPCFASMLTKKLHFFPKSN
# LEDGF integ inh: blocks HIV-1 LEDGF/p75-dependent DNA integration; TR-FRET IN-LEDGF/p75 DNA integration, Eu/Cy5; inhibition, % at 3.7 µM; actives 0.64% (n = 370,000);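 active means inhibition above the screen-wide mean plus 3 SD, cut at about 13% in these data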;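 further: signal is the Cy5 over europium emission ratio at 671 and 618 nm; 0% = plate median of compound wells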
# MBD2 DNA inh: MBD2-methylated oligo binding inhibition; Q9UBB5; inhibition, % at 4.4 µM; TR-FRET, MBD2 binding to methylated oligonucleotide; actives 0.31% (n = 370,000); AID 686964; in the data active means inhibition above about 13%
# TDP2 inh: TDP2 (human) inhibition, absorbance primary screen. O95551. recombinant TDP2, T5PNP hydrolysis, p-nitrophenol absorbance 415 nm. inhibition, % at 12.8 µM. actives 0.34% (n = 370,000). AID 720702;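 active means inhibition above the mean of all tested compounds plus 3 SD, set per campaign, cut at about 25% in these data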;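 further: 0% = DMSO with enzyme and 100% = buffer with substrate but no TDP2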
# Target sequence (O95551 whole entry, looked up): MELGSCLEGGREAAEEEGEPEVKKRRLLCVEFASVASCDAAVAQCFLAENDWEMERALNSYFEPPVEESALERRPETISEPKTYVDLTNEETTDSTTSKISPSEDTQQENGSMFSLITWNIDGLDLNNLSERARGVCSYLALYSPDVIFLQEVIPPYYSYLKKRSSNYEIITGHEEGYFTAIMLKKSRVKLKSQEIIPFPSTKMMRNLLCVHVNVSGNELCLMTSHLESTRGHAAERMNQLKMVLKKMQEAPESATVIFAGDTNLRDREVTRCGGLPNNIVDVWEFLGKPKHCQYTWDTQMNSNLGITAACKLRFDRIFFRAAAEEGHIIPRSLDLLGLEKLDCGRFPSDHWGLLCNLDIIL
#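 Assay system: recombinant human TDP2 / Reagent: T5PNP substrate at 5 mM, a TopII-DNA adduct mimic / Measured by: epi absorbance from released p-nitrophenol / Evaluation: % inhibition relative to enzyme-containing and enzyme-free wells / Control set: enzyme-free and DMSO wells / Replicates: each compound tested once, singlicate / Schedule: enzyme reaction with compound for 2 h at 37 °C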
# NSD2 HMT inh: NSD2 (human) methyltransferase inhibition | NSD2 peptide methylation, AlphaScreen, 120 min | inhibition, % at 12.5 µM | O96028 | actives 0.54% (n = 310,000); in the data active means inhibition above about 50%
# Alpha artifact: AlphaScreen assay artifact in NSD2 counter-screen; shares compounds with NSD2 HMT inh; AlphaScreen artifact counterscreen, preloaded methylated H4 peptide; AC35, µM (top dose mostly 10 µM), inactives show top-dose activity change, negative = signal loss; actives 9.4% (n = 1,500); call rule not given here
# Numbers without * were called inactive; nt = no result shown. Sampled rows, rich in hits. Any-hit rate of the full collection: about 1.9%.
SMILES,UHRF1 binding,CASP6 VEID inh,LEDGF integ inh,MBD2 DNA inh,TDP2 inh,NSD2 HMT inh,Alpha artifact
COc1ccccc1-n1c(SCC(N)=O)nnc1-c1ccc(S(=O)(=O)N2CCCCC2)cc1,3,nt,0,2,-17,1,nt
COc1cc(OC)c([N+](=O)[O-])cc1/C=N/NC(=O)c1ccncc1,-7,15,-3,-2,1,81*,0%
CS(=O)(=O)N1Cc2cc(C(=O)O)nc(-c3cccc(-c4ccccc4F)c3)c2[C@@H]1CCO,nt,9,nt,nt,nt,nt,nt
CCCC(C(=O)NC(C)(C)C)N(CC1CCCO1)C(=O)CNS(=O)(=O)c1ccc(F)cc1 (configuration not stated),1,-2,0,-2,7,83*,-1%
COc1ccc(-c2cn[nH]c2N)cc1,3,nt,-1,-4,-23,63*,-3%
O=C(Nc1cc(C(F)(F)F)ccc1N1CCCC1)C1CC(=O)N(Cc2ccccc2)C1 (configuration not stated),1,-3,3,-1,-10,56*,-1%
O=C(C[C@H]1CC[C@H]2[C@@H](COC[C@H](O)CN2C(=O)c2cnccn2)O1)NCc1ccc(F)cc1,nt,2,nt,nt,nt,nt,nt
Oc1ccc(/C=N/Nc2cc(N3CCOCC3)nc(N3CCOCC3)n2)cc1O,-5,6,-3,-9,7,106*,-18%
CC(=O)C1=C(O)C(=O)N(CCc2c[nH]c3ccccc23)C1c1ccc(C)cc1 (configuration not stated),-4,3,-1,1,7,2,nt
COc1ccccc1/C=N/Nc1cc(N(C)C)nc(N(C)C)n1,-7,0,-1,-6,14,100*,-3%
Cc1cccc(OCCn2c(=S)[nH]c3ccccc32)c1,3,nt,-2,4,-7,113*,4%
CCOC(=O)c1ccc(N2CCN(c3ccccc3F)CC2)c(NC(=O)Nc2cccc(OC)c2)c1,5,1,1,9,1,-3,nt
CCCC(=O)Nc1cc(C)cn(Cc2c(F)cccc2Cl)c1=O,-2,5,0,3,-1,76*,-8%
c1ccc(CCNc2ccccn2)nc1,5,1,-2,-2,3,-1,nt
COCC(=O)N1[C@@H](CO)[C@@H]2c3ccccc3N(C(=O)Nc3ccccc3F)C[C@@H]21,nt,1,nt,nt,nt,nt,nt
CC(C)N(Cc1ccccc1)C(=O)C1CCCN(c2ncnc3c2nc2n3CCCCC2)C1 (configuration not stated),1,-3,-2,1,13,54*,-3%
COc1ccc(-c2c3c(cc(C)[n+]2[O-])oc2ccc(OC)cc23)cc1,20,nt,1,10,-4,1,nt
Cc1cc(C)n(-c2ncc3c(n2)N(CCO)CCOC3=O)n1,-1,-1,-2,2,8,0,nt
O=C(OC1CC2CC1[C@H]1CCCCN1C2=O)N1CCN(S(=O)(=O)c2ccccc2)CC1 (some centres not stated),-3,-2,-3,2,9,nt,nt
Cc1cc(NC(=O)COC(=O)c2cccc(S(=O)(=O)N3CCOCC3)c2)no1,2,nt,6,-6,-24,108*,-2%
CNCCCC1Sc2ccccc2Oc2ccccc21 (configuration not stated),2,nt,4,-1,4,72*,-8%
CS(=O)(=O)N(CC(=O)NCc1ccc2c(c1)OCO2)c1cccc(Cl)c1,-3,0,-5,-5,0,106*,-2%
CN(C(=O)COC(=O)Cc1c(Cl)cccc1Cl)c1c(N)n(Cc2ccccc2)c(=O)[nH]c1=O,2,2,-4,0,8,-3,nt
CCOc1ccc(NC(=O)CN(c2cccc(C(F)(F)F)c2)S(C)(=O)=O)cc1,1,nt,1,7,-2,113*,0%
Cc1ccc(NC(=S)N2CCC(NC(=O)c3ccc(F)cc3)CC2)cc1,1,0,3,-2,2,61*,-1%
SMILES,UHRF1 binding,CASP6 VEID inh,LEDGF integ inh,MBD2 DNA inh,TDP2 inh,NSD2 HMT inh,Alpha artifact
COc1cccc(N(C(=O)c2cnccn2)C(C(=O)NC2CCCCC2)c2ccc(Cl)cc2)c1 (configuration not stated),2,nt,0,4,-3,-3,nt
CCC(=O)Nc1c2c(nn1-c1ccc(OC)cc1)CS(=O)C2 (configuration not stated),0,-3,-2,6,1,nt,nt
C[C@H](CO)N1C[C@H](C)[C@@H](CN(C)Cc2ccncc2)Oc2ccc(NC(=O)Nc3ccccc3)cc2CC1=O,nt,-1,nt,nt,nt,nt,nt
c1ccc(-c2cc(-c3ccccc3)n3ncnc3n2)cc1,-1,3,0,-8,8,50*,-1%
CCN(CC)CCNC(=S)Nc1ccc2nc(N3CCCC3)cc(C)c2c1,7,-53,2,0,-6,66*,-4%
Oc1cccc2c(NC(=S)Nc3ccc(OC(F)F)cc3)cccc12,-5,81*,3,1,4,92*,-6%
C[C@@H]1CCCCO[C@@H](CN(C)C(=O)CCCN(C)C)[C@H](C)CN([C@H](C)CO)C(=O)c2cc(NC(=O)c3ccccc3)ccc2O1,nt,-2,nt,nt,nt,nt,nt
NC1(C(=O)O)CSSC1,2,4,2,2,8,76*,-2%
CCOC(=O)N1CCN(C2=Nc3cccc4cccc2c34)CC1,-7,nt,-4,-7,6,71*,-4%
COCc1c(C(=O)OCC(=O)NCCc2ccc(S(N)(=O)=O)cc2)oc2ccccc12,-1,1,-6,4,8,-7,nt
O=C(C[C@H]1CC[C@@H](NS(=O)(=O)c2ccc(F)cc2)[C@H](CO)O1)NCc1ccc(Cl)c(Cl)c1,nt,1,nt,nt,nt,nt,nt
CCc1nc2ccc(C)cc2c(C(=O)NC2CCCCC2C)c1C (configuration not stated),0,nt,-1,5,-4,75*,-2%
CCNCCC(=O)N1c2ccccc2Sc2ccc(C(F)(F)F)cc21,-2,-3,0,0,11,78*,-7%
CN(C)C(=O)[C@H]1[C@H](CO)[C@H]2Cn3c(ccc(-c4ccccc4)c3=O)[C@H]2N1Cc1ccccc1,nt,6,nt,nt,nt,nt,nt
O=S(=O)(c1ccc2c(c1)nc1n2CCC1)N1CCOCC1,-1,nt,1,-2,6,92*,-3%
CN1CCCCCC1=Nc1ccc([N+](=O)[O-])cc1,-2,-3,3,5,-5,57*,-2%
Nc1cccc2cnccc12,3,nt,5,-4,22,107*,-5%
COc1ccccc1-c1cn(CC[C@H]2CC[C@H](NC(=O)C3CCCCC3)[C@@H](CO)O2)nn1,nt,1,nt,nt,nt,nt,nt
CC1=NOC(=O)/C1=C\c1ccc(-c2ccc(Cl)c(C(=O)O)c2)o1,28*,31,7,5,-19,84*,-7%

# From PubChem BioAssay
